Test results taken from ChEMBL document CHEMBL1955742, “Synthesis and SAR studies of phenanthroindolizidine and phenanthroquinolizidine alkaloids as potent anti-tumor agents” (2012).

tested on: A549; assay: Antiproliferative activity against human A549 cells at 10^-8 mol/L after 72 hrs by MTT assay; type: functional; conditions: A549, 72 h

| Compound | inhibition at 0.01 µM [%] |
| --- | --- |
| COc1cc2c3c(c4cc(OC)c(OC)cc4c2cc1OC)[C@H](O)[C@@H]1CCCN1C3 | 17.1 |
| COc1cc2c3c(c4cc(OC)c(OC)cc4c2cc1OC)[C@@H](O)[C@H]1CCCN1C3 | 12.3 |

tested on: HL-60; assay: Antiproliferative activity against human HL60 cells after 72 hrs by SRB assay; type: functional; conditions: not given
Method in brief: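 HL60 human promyelocytic leukemia cells were seeded and grown for 24 h, then given compounds and cultured for another 72 h. Read-out was SRB, per the table footnote. GI50 was obtained by the Logit method from three or more independent experiments.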

| Compound | GI50 [µM] |
| --- | --- |
| COc1ccc2c3c(c4cc(OC)c(OC)cc4c2c1)C[C@@H]1CCCCN1C3 | < 0.001 |

same assay, conditions: Homo sapiens, HL-60, 72 h

| GI50 [µM] | Compound |
| --- | --- |
| < 0.001 | COc1cc2c3c(c4cc(OC)c(OC)cc4c2cc1OC)CN1CCCC[C@@H]1C3 |
| 1.6 | COc1ccc2c3c(c4cc(OC)c(OC)cc4c2c1)[C@H](N)[C@@H]1CCCN1C3 |
| 0.5 | COc1ccc2c3c(c4cc(OC)c(OC)cc4c2c1)CN1CCCC[C@@H]1C3 |

Further lines, the compound ahead of its results:

| Compound | GI50 [µM] |
| --- | --- |
| COc1ccc2c3c(c4cc(OC)c(OC)cc4c2c1)[C@H](O)[C@@H]1CCCN1C3 | > 10 |
| COc1cc2c3c(c4cc(OC)c(OC)cc4c2cc1OC)CN1CCC[C@H]1C3 [(S)-TYLOPHORINE] | 0.01 |
| COc1ccc2c3c(c4cc(OC)c(OC)cc4c2c1)CN1CCC[C@H]1[C@H]3N | 0.05 |
| COc1cc2c3c(c4cc(OC)c(OC)cc4c2cc1OC)[C@H](NC(C)=O)[C@@H]1CCCN1C3 | > 10 |
| COc1ccc2c3c(c4cc(OC)c(OC)cc4c2c1)[C@@H](O)[C@H]1CCCN1C3 | > 10 |

tested on: A549; assay: Antiproliferative activity against human A549 cells at 10^-6 mol/L after 72 hrs by MTT assay; type: functional; conditions: A549, 72 h

| Compound | inhibition at 1 µM [%] |
| --- | --- |
| COc1cc2c3c(c4cc(OC)c(OC)cc4c2cc1OC)[C@H](O)[C@@H]1CCCN1C3 | 80.9 |
| COc1cc2c3c(c4cc(OC)c(OC)cc4c2cc1OC)[C@@H](O)[C@H]1CCCN1C3 | 68.9 |

tested on: HL-60; assay: Antiproliferative activity against human HL60 cells at 10^-6 mol/L after 72 hrs by SRB assay; type: functional; conditions: HL-60, 72 h

| Compound | inhibition at 1 µM [%] |
| --- | --- |
| COc1cc2c3c(c4cc(OC)c(OC)cc4c2cc1OC)[C@H](O)[C@@H]1CCCN1C3 | 85 |
| COc1cc2c3c(c4cc(OC)c(OC)cc4c2cc1OC)[C@@H](O)[C@H]1CCCN1C3 | 76 |

tested on: HL-60; assay: Antiproliferative activity against human HL60 cells at 10^-7 mol/L after 72 hrs by SRB assay; type: functional; conditions: HL-60, 72 h

| Compound | inhibition at 0.1 µM [%] |
| --- | --- |
| COc1cc2c3c(c4cc(OC)c(OC)cc4c2cc1OC)[C@H](O)[C@@H]1CCCN1C3 | 59.5 |
| COc1cc2c3c(c4cc(OC)c(OC)cc4c2cc1OC)[C@@H](O)[C@H]1CCCN1C3 | 37.1 |

tested on: A549; assay: Antiproliferative activity against human A549 cells after 72 hrs by MTT assay; type: functional; conditions: not given
Method in brief: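 A549 human lung adenocarcinoma epithelial cells were seeded and grown for 24 h, then exposed to compounds for a further 72 h. Proliferation was read by MTT, as assigned in the table footnote. GI50 was calculated by the Logit method from at least three independent experiments.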

| Compound | GI50 [µM] |
| --- | --- |
| COc1ccc2c3c(c4cc(OC)c(OC)cc4c2c1)C[C@@H]1CCCCN1C3 | < 0.001 |

same assay, conditions: Homo sapiens, A549, 72 h

| GI50 [µM] | Compound |
| --- | --- |
| < 0.001 | COc1cc2c3c(c4cc(OC)c(OC)cc4c2cc1OC)CN1CCCC[C@@H]1C3 |
| 0.4 | COc1ccc2c3c(c4cc(OC)c(OC)cc4c2c1)[C@H](N)[C@@H]1CCCN1C3 |
| 0.9 | COc1ccc2c3c(c4cc(OC)c(OC)cc4c2c1)CN1CCCC[C@@H]1C3 |
| 0.67 | COc1cc2c3c(c4cc(OC)c(OC)cc4c2cc1OC)[C@H](O)[C@@H]1CCCN1C3 |
| 1.29 | COc1cc2c3c(c4cc(OC)c(OC)cc4c2cc1OC)[C@@H](O)[C@H]1CCCN1C3 |

The remaining lines, values behind:

| Compound | GI50 [µM] |
| --- | --- |
| COc1ccc2c3c(c4cc(OC)c(OC)cc4c2c1)[C@H](O)[C@@H]1CCCN1C3 | > 10 |
| COc1cc2c3c(c4cc(OC)c(OC)cc4c2cc1OC)CN1CCC[C@H]1C3 [(S)-TYLOPHORINE] | 0.7 |
| COc1ccc2c3c(c4cc(OC)c(OC)cc4c2c1)CN1CCC[C@H]1[C@H]3N | 0.1 |
| COc1cc2c3c(c4cc(OC)c(OC)cc4c2cc1OC)[C@H](NC(C)=O)[C@@H]1CCCN1C3 | > 10 |
| COc1ccc2c3c(c4cc(OC)c(OC)cc4c2c1)[C@@H](O)[C@H]1CCCN1C3 | > 10 |

tested on: A549; assay: Antiproliferative activity against human A549 cells at 10^-7 mol/L after 72 hrs by MTT assay; type: functional; conditions: A549, 72 h

| Compound | inhibition at 0.1 µM [%] |
| --- | --- |
| COc1cc2c3c(c4cc(OC)c(OC)cc4c2cc1OC)[C@H](O)[C@@H]1CCCN1C3 | 55 |
| COc1cc2c3c(c4cc(OC)c(OC)cc4c2cc1OC)[C@@H](O)[C@H]1CCCN1C3 | 31.3 |

tested on: HL-60; assay: Antiproliferative activity against human HL60 cells at 10^-8 mol/L after 72 hrs by SRB assay; type: functional; conditions: HL-60, 72 h

| Compound | inhibition at 0.01 µM [%] |
| --- | --- |
| COc1cc2c3c(c4cc(OC)c(OC)cc4c2cc1OC)[C@H](O)[C@@H]1CCCN1C3 | 34.5 |
| COc1cc2c3c(c4cc(OC)c(OC)cc4c2cc1OC)[C@@H](O)[C@H]1CCCN1C3 | 12.7 |
